Bioassay records: PubChem, The Scripps Research Institute Molecular Screening Center
IMP-1 inh – IMP-1 metallo-beta-lactamase inhibitors, primary screen, biochemical, epi-absorbance readout, Pseudomonas aeruginosa enzyme. purified IMP-1, nitrocefin hydrolysis, epi-absorbance fluorescence. inhibition, % at 5.6 µM. 290,000 tested, 0.45% active. AID 1556, 2009;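 active means inhibition above the mean plus 3 SD of all compounds in the same screening run, cut at about 4.5% in these data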;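 further: 0% = IMP-1 with DMSO and 100% = DMSO wells lacking enzyme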
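Assay system: purified IMP-1; Quantity: IMP-1 0.2 nM before substrate addition; Medium: HEPES buffer pH 7.1 with ZnSO4 and Brij 35; Incubation: 15 min enzyme–compound preincubation, then 25 min nitrocefin reaction, 25 °C; Signal: fluorescence quenching readout, ex 480/em 530 nm; Controls: DMSO with and without IMP-1; Repeats: singlicate testing.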
VIM-2 inh – VIM-2 metallo-beta-lactamase inhibitors, primary screen, biochemical, epi-absorbance readout, Pseudomonas aeruginosa enzyme. purified VIM-2, nitrocefin hydrolysis, epi-absorbance fluorescence. inhibition, % at 5.6 µM. 290,000 tested, 0.89% active. AID 1527, 2009;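 active means inhibition above the mean of all tested compounds plus 3 SD, cutoff set per screening run, cut at about 7.5% in these data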;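 further: red hydrolysis product quenches plate fluorescence so inhibitors raise well fluorescence; 0% = enzyme with DMSO and 100% = DMSO without enzyme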
DNA FID counter – compounds displacing fluorescent DNA intercalator, primary screen, artefact control for HCV NS3 helicase inhibitor project, biochemical, FID fluorescence. DNA fluorescent intercalator displacement. AID 1845, 2009. 290,000 tested, 0.17% active. inhibition, % at 7.9 µM; in the data active means inhibition above about 37%;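 further: 0% = vehicle and 100% = reference compound; higher means more ethidium bromide displaced from hairpin DNA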
HCV core dimer – inhibitors of HCV core protein dimerization, primary screen, biochemical, TR-FRET, high-throughput; TR-FRET GST/Flag-core106 dimerization, 1536-well; AID 1899, 2009; 300,000 tested, 0.33% active; inhibition, % at 5 µM;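 active means inhibition above the mean of all tested compounds plus 3 SD, set per screening campaign, cut at about 45% in these data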
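System – GST-tagged and Flag-tagged HCV core protein residues 1-106 · Repeats – one well for each compound · Technique – TR-FRET 671 and 617 nm emission · Doses – one concentration, 5 µM, in 0.5% DMSO · Times – 4 h, 22.5 °C incubation · Also added – Eu donor and XL665 acceptor anti-tag antibodies · Measure – percent inhibition of core106 dimerization signal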
Numbers without * were called inactive; . = no result given. The list is not random: actives were taken first. Their share in the collection is about 1.6%.

SMILES	IMP-1 inh	VIM-2 inh	DNA FID counter	HCV core dimer
COc1ccc(O)c(/C=N/NC(=S)Nc2cccc(S(=O)(=O)N(C)C)c2)c1	-4.3	10.8*	-11.7	1.7
Cc1c(Cl)cccc1NC(=O)C1COc2ccccc2O1 (configuration not stated)	-1.2	-2.1	-5.4	-0.7
NC(=O)c1ccc(NC(=O)COC(=O)c2cc([N+](=O)[O-])ccc2N2CCOCC2)cc1	.	.	.	-0.7
CC(=O)Nc1ccc(NC(=O)CCCSc2nc3ccccc3[nH]2)cc1	7.8*	-3.2	-6.1	0.2
CC(Oc1cc2oc(=O)c3c(c2cc1Cl)CCC3)C(=O)NCCCN1CCOCC1 (configuration not stated)	-2.4	-1.2	1.6	9.0
CC(C)C(NC(=O)OCc1ccccc1)C(=O)OCC(=O)NCc1ccco1 (configuration not stated)	-1.6	-2.5	-27.3	74.7*
CSCC[C@H](NC(=O)C1CCN(S(=O)(=O)c2ccc(C)cc2)CC1)C(=O)NCc1ccco1	5.9*	-2.0	-25.0	7.6
NC(=O)c1ccccc1N/C=C/C(=O)c1ccc(Cl)cc1Cl	-3.5	8.0*	-1.7	.
O=C(O)c1cc(O)c2c(c1)C(=O)c1cccc(O)c1C2=O	4.6*	6.6	-84.9	-3.0
CN1CCN(c2nc(-c3cccc([N+](=O)[O-])c3)nc3ccccc23)CC1	1.1	8.6*	25.0	2.3
Cc1cccc(N2CC(C(=O)Nc3nnc(SCC(=O)NCC4CCCO4)s3)CC2=O)c1 (configuration not stated)	-4.7	-3.1	-38.0	65.1*
Cn1cc(C2=C(c3ccc(Cl)cc3Cl)C(=O)NC2=O)c2ccccc21	4.9*	2.7	5.4	7.0
CCC(CO)[n+]1c(C)cc(/C=C2\Sc3ccccc3N2Cc2ccccc2)cc1C (configuration not stated)	9.9*	-0.5	-7.2	-0.2
N#CC1=C(N)OC2=C(C(=O)CC(c3ccco3)C2)C1c1ccc(OCc2c(F)cccc2Cl)cc1 (configuration not stated)	0.7	0.7	-34.4	36.0
O=C(CSc1n[nH]c(=O)n1Cc1ccco1)Nc1ccccc1Cl	0.5	1.2	-5.0	-3.6
O=C(NCC1CCCN1S(=O)(=O)c1cccs1)c1ccc(F)cc1 (configuration not stated)	.	.	.	0.1
Cc1ccn2cc(CSc3ccccc3N)nc2c1	-5.3	-1.9	2.7	-4.5
COc1ccccc1/C=C(/CC(=O)NCc1ccccc1)c1nc2ccccc2s1	-0.1	0.1	-17.0	48.6*
CCC(C)NC(=O)C1c2cc(OC)c(OC)cc2C(=O)N(C)C1c1cccs1 (configuration not stated)	-3.2	-3.5	-9.4	-11.6
O=C(NNC(=O)c1ccccc1F)c1cccc(-n2cccc2)c1	.	.	.	53.1*
CCN(CC)CC(=O)Nc1ccc(-c2nc3cc(NC(=O)CN(CC)CC)ccc3o2)cc1	0.5	0.2	21.6	2.9
O=C(COc1cccc(Cl)c1)N/N=C\c1cc2ccccc2nc1Cl	-1.9	-2.6	0.3	11.8
CCOc1cccc(C(=O)N/N=C/c2coc3ccccc3c2=O)c1	5.5*	-5.5	-9.7	18.2
Cc1occc1C(=O)N1CCN(C(c2ccccc2)c2ccccc2)CC1	-3.2	-2.1	-19.0	9.8
Cn1c(=O)c(C(N)=S)cn(-c2ccccc2)c1=O	-0.4	2.6	-5.0	1.2
SMILES	IMP-1 inh	VIM-2 inh	DNA FID counter	HCV core dimer
Cc1ccccc1NC(=S)NCCSc1ccc(Cl)cc1	49.8*	-2.8	48.8*	1.2
CCCC[C@@H](CNC)NC[C@H](NCCCCC1CCCCC1)C(C)C	1.1	-2.3	12.9	-13.5
N=C1/C(=C\c2ccc(-c3cc(Cl)cc(Cl)c3)o2)C(=O)N=C2SC=C(c3ccccc3)N12	-1.3	-2.1	3.5	48.6*
COc1ccc(C(=O)NC(=S)Nc2cccc3cc(O)ccc23)cc1OC	4.5*	-0.4	-19.5	28.9
O=C(OCCCN1CCOCC1)c1ccc(O)c(O)c1	-3.0	-3.2	-1.4	2.4
CCOc1ccnc(OCC)c1Br	-2.5	-2.8	-11.6	-7.2
COc1ccc(OC)c(NC(=O)C2C3CCC(C3=C(C)C)C2C(=O)O)c1 (configuration not stated)	-1.0	8.8*	-5.1	0.7
COc1ccc(N2CCN(C(=O)Cc3coc4cc(C)ccc34)CC2)cc1	-1.4	1.1	-30.0	4.1
Cc1cc(N)c2ccccc2n1	-3.9	-2.5	6.5	0.6
O=C(Cn1nc(-c2ccc(Cl)cc2)ccc1=O)NCC1CCCO1 (configuration not stated)	-1.4	-1.6	-7.4	8.6
COc1cccc(/C=N/NC(=S)Nc2cccc(C(=O)O)c2)c1	-2.3	9.1*	-12.7	-4.1
O=C(CN1CCCC1)Nc1ccc(-c2nc3cc(NC(=O)CN4CCCC4)ccc3o2)cc1	-3.0	4.6	47.5*	-2.1
Cc1c(C)n(CCN(C)C)c2ccc(C(=O)OCCN(C)C)cc12	-2.5	1.1	62.4*	-3.5
COc1ccc(C(=O)Nc2nnc(Cc3ccccc3)s2)c(OC)c1	-3.1	0.5	-21.2	67.7*
O=C(CSc1nnc(NC(=O)Cc2ccccc2)s1)NCC1CCCO1 (configuration not stated)	-1.3	-0.9	-8.7	0.5
C/C(=N\O)c1noc(C)c1C(=O)Nc1nccs1	0.2	12.1*	2.7	-16.7
Cc1cc(C)c(CN2CCCC(CNC(=O)c3ccc(F)cc3)C2)c(-n2cccn2)c1 (configuration not stated)	-3.0	-1.2	15.9	1.3
O=C(NCc1ccccc1)NC(=O)c1ccncc1	-2.3	0.1	-1.8	2.7
Cc1nc(Nc2ccc(O)cc2)c2c3c(sc2n1)CCCC3	-3.8	8.4*	-21.6	-1.8
O=C(Nc1ccc(S(=O)(=O)Nc2nccs2)cc1)c1ccc(N2C(=O)c3ccccc3C2=O)cc1	-2.7	-3.1	2.8	53.7*
COC(=O)c1ccc(COc2ccccc2/C=C(\C#N)C(=O)Nc2c(C)cc(C)cc2C)cc1	-2.9	-0.1	3.9	17.6
O=C(CSc1nc2nc(-c3cccs3)cc(C(F)(F)F)c2c(=O)[nH]1)NCc1ccco1	-3.4	8.1*	-1.4	17.4
COC(=O)CSc1nc2ccc(C)cc2cc1C#N	-2.2	-0.7	0.2	0.6
Cc1ccc(CN2CC(C(=O)N3CCN(S(=O)(=O)c4ccc(C(C)C)cc4)CC3)CC2=O)cc1 (configuration not stated)	.	.	.	3.5
NS(=O)(=O)c1ccc(NC(=O)c2ccc(S(=O)(=O)N3CCc4ccccc43)cc2)cc1	-1.6	2.9	-18.2	57.6*
COc1ccc(N2CCN(C(CNC(=O)C(=O)NCCCn3ccnc3)c3cccnc3)CC2)cc1 (configuration not stated)	5.6*	-3.9	-6.4	4.6
O=C(O)C1C2C=CC(C2)C1C(=O)NCCCN1CCCC1=O (configuration not stated)	11.8*	0.9	-5.2	-0.6
Cc1c(Cc2ccccc2)c(=O)oc2c(O)c(O)ccc12	-4.9	-0.7	-8.8	.
CC(C)n1cc(C(N)=S)c(=O)n(Cc2ccccc2)c1=O	6.3*	0.0	-10.0	-2.1
